The values below come from ChEMBL document CHEMBL1141165, “Novel 8-substituted dipyridodiazepinone inhibitors with a broad-spectrum of activity against HIV-1 strains resistant to non-nucleoside reverse transcriptase inhibitors” (J Med Chem, 2005).

The EC50 is the concentration needed to bring the measured effect to its halfway point. Lower therefore signals a more potent agent. What is called IC50 is the concentration that gives 50% inhibition. For orientation: half-life means the time needed for the level to fall by half in the phase considered. A low value points to rapid decline.

Data set [1] deals with T1, Human immunodeficiency virus type 1 reverse transcriptase (Human immunodeficiency virus 1, UniProt Q72547, K103N/Y181C). Briefly: Effective concentration towards HIV-1 K103N/Y181C mutant reverse transcriptase activity by 50% measured in cellular assay. The essentials:
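C8166 T-lymphocytes infected at MOI 0.001 with HIV-1 carrying wild-type or mutant RT, then grown 3 days with serial compound dilutions in RPMI 1640 + 10% FBS, 10 μg/mL gentamycin, 10 μM β-mercaptoethanol (also the diluent). Supernatant pooled from eight replica wells; extracellular p24 measured by HIV-1 p24 antigen kit.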

Data set [2] addresses T2, Human immunodeficiency virus type 1 reverse transcriptase (Human immunodeficiency virus 1, UniProt Q72547). Briefly: Inhibitory activity of compound dissolved in DMSO was determined against HIV-1 wild type reverse transcriptase (1-2 nM) by using [3H]dGTP (71 nM) as substrate, 50 mM Tris/HCl buffer, pH 7.8, incubated for 1 h at 37 degrees C. An outline of the steps:
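Wild-type RT preincubated 15 min at room temperature with inhibitor. Final reaction: Tris/HCl 50 mM pH 7.8, NaCl 60 mM, MgCl2 2 mM, DTT 6 mM, GSH 2 mM, Chaps 0.02%, DMSO 3%, poly rC 179 nM, biotin-dG15 18 nM, dGTP 288 nM, 3H-dGTP 71 nM, enzyme 1–2 nM, inhibitor 10 μM–0.5 nM. Run 1 h at 37 °C, EDTA-quenched, read with streptavidin SPA beads.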

Data set [3] deals with T2, Human immunodeficiency virus type 1 reverse transcriptase. Briefly: Effective concentration towards HIV-1 wild type reverse transcriptase activity by 50% measured in cellular assay. An outline of the steps: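 C8166 T-lymphocytes infected at MOI 0.001 with wild-type HIV-1, then cultured 3 days with serial compound dilutions in RPMI 1640 containing 10% FBS, gentamycin and 10 μM β-mercaptoethanol. Supernatants pooled from eight replicate wells. Extracellular p24 measured by antigen immunoassay.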

Data set [4] deals with T1, Human immunodeficiency virus type 1 reverse transcriptase. The experiment in a line: Inhibitory activity of compound dissolved in DMSO was determined against HIV-1 (K103N/Y181C) mutant reverse transcriptase (1-2 nM) by using [3H]-dGTP (71 nM) as substrate, 50 mM Tris/HCl buffer, pH 7.8, incubated for 1 hr at 37 degrees C. An outline of the steps:
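RT at ≈3 nM preincubated 15 min at room temperature with inhibitor, then substrate added. Final mix: 50 mM Tris/HCl pH 7.8, 60 mM NaCl, 2 mM MgCl2, 6 mM DTT, 2 mM GSH, 0.02% Chaps, 3% DMSO, 179 nM poly rC, 18 nM biotin-dG15, 288 nM dGTP, 71 nM 3H-dGTP, 1–2 nM enzyme, inhibitor 10 μM–0.5 nM. Reaction 1 h at 37 °C, quenched with EDTA plus streptavidin SPA beads, CsCl added, scintillation counted.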

Another data set in a line: in vitro. The settings on record: male, human, liver microsomes. (In general: Liver microsomes are a subcellular fraction often used to study metabolism.)
For another data set, the system named is Caco-2. Briefly: Caco-2 permeability upon incubation at 37 degrees C for 180 minutes. Type of data set: functional, Homo sapiens. The essentials: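 Cells grown on 12-well Transwell membranes and exposed to test solution for 180 min at 37 °C. Receiving-side (basolateral, A to B) samples analysed by HPLC. Apparent permeability = (ΔQ/Δt)/(A·C0), where ΔQ/Δt is the transport rate, A the monolayer area and C0 the initial donor concentration.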

For the compound `CCN1c2ncc(CCOc3ccc(C(=O)O)cc3Br)cc2C(=O)N(C)c2cccnc21`, the EC50 in data set [1] is 35 nM; in data set [3], 3.2 nM. The concentration for half-maximal inhibition (IC50) in data set [2] stood at 18 nM; in data set [4], 300 nM.
As for `CCN1c2ncc(CCOc3ccc(C(=O)O)cc3)cc2C(=O)N(C)c2cccnc21`, the concentration for a half-maximal effect (EC50) was found to be 162 nM in data set [1] and 3.3 nM in data set [3]. Besides, the 50% inhibitory concentration (IC50) in data set [2] was found to be 95 nM; in data set [4], 4480 nM. Moreover, the half-life at 10 µM in “in vitro” was 1.27 h.
With `CCN1c2ncc(CCOc3ccc(C(=O)O)c4ccccc34)cc2C(=O)N(C)c2cccnc21`, the IC50 in data set [2] is 27 nM; in data set [4], 194 nM.
With `CCN1c2ncc(CCOc3ccc(CCC(=O)O)cc3C)cc2C(=O)N(C)c2cccnc21`, the results for the EC50 in data set [1] and in data set [3] were 101 nM and 5.5 nM, respectively. For the same compound, the half-inhibitory concentration (IC50) was determined as 22 nM in data set [2] and 200 nM in data set [4]. For the same compound, in the data set on Caco-2, the Caco-2 A-B came out at 4.69e-05 cm/s. In the data set “in vitro”, this compound yielded a half-life at 10 µM of 3.43 h.
With `CCN1c2ncc(CCOc3ccc(C(=O)O)cc3C)cc2C(=O)N(C)c2ccc(Cl)nc21`, the values for the half-maximal effective concentration (EC50) in data set [1] and in data set [3] were 8.1 nM and 1.6 nM, respectively. Also, the figures for the IC50 in data set [2] and in data set [4] were 10 nM and 64 nM, respectively.
As for `CCN1c2ncc(CCOc3ccc(CC(=O)O)cc3C)cc2C(=O)N(C)c2cccnc21`, the concentration for a half-maximal effect (EC50) is 139 nM in data set [1] and 12 nM in data set [3]. The half-maximal inhibitory concentration (IC50) in data set [2] worked out at 23 nM; in data set [4], 370 nM. This compound also came in with a Caco-2 A-B in the data set with Caco-2 of 1.84e-05 cm/s. Also, the half-life at 10 µM in the data set “in vitro” amounted to 3.6 h.
For `CCN1c2ncc(CCOc3ccc4c(C(=O)O)cccc4c3)cc2C(=O)N(C)c2cccnc21`, the 50% inhibitory concentration (IC50) came out at 63 nM in data set [2] and 4000 nM in data set [4].
